Assay results pooled from the literature.
CYP3A7: Cytochrome P450 3A7 (CYP3A7, Homo sapiens, UniProt P24462)
PDE4C: 3',5'-cyclic-AMP phosphodiesterase 4C (PDE4C, Homo sapiens, UniProt Q08493)
Pancreatic alpha-amylase: Pancreatic alpha-amylase (Homo sapiens, UniProt P04746)
ALB: Albumin (ALB, Bos taurus, UniProt P02769)

| target | observed | mode | technique | time | endpoint | result | Compound |
| --- | --- | --- | --- | --- | --- | --- | --- |
| NAD-dependent protein deacylase sirtuin-5, mitochondrial (SIRT5, Homo sapiens, UniProt Q9NXA8) | enzyme activity | inhibitor | HPLC |  | IC50 | 8 µM | N=c1c[n+](N2CCOCC2)[n-]o1 |
| CYP3A7 | enzyme activity | inhibitor | mass spectrometry | 5 min | IC50 | 12.1 µM | CC(C)(C)[C@@H]1NC(=O)O[C@@H]2CCC[C@H]2OC/C=C/C(F)(F)c2nc3ccccc3nc2O[C@@H]2C[C@@H](C(=O)N[C@]3(C(=O)NS(=O)(=O)C4(C)CC4)C[C@H]3C(F)F)N(C2)C1=O |
| PDE4C | enzyme activity | inhibitor | FP |  | IC50 | ~63 µM | CCc1c(C)nc(-c2ccc(Cl)s2)nc1Nc1ccc(CC(=O)O)cc1 |
| CYP3A7 | enzyme activity | inhibitor | mass spectrometry | 5 min | IC50 | 21.9 µM | CC(C)(C)OC(=O)N[C@H]1CCCCC/C=C\[C@@H]2C[C@@]2(C(=O)NS(=O)(=O)C2CC2)NC(=O)[C@@H]2C[C@@H](OC(=O)N3Cc4cccc(F)c4C3)CN2C1=O |
| Pancreatic alpha-amylase | enzyme activity | inhibitor |  |  | IC50 | > 100 µM | OC[C@H]1O[C@@H](Oc2cc3c4c(c2)[C@@H]([C@@H]2c5cc(O)cc6c5[C@@H](c5cc(O)cc(O)c5[C@H]2c2ccc(O)cc2)[C@H](c2ccc(O)cc2)O6)[C@H](c2ccc(O)cc2)c2c(O)cc(O)cc2[C@H]4[C@H](c2ccc(O)cc2)O3)[C@H](O)[C@@H](O)[C@@H]1O |
| ALB | binding |  | SPR |  | Kd | 6.12 µM | C[C@@H](O)[C@H](NC(=O)[C@H](Cc1ccc(O)cc1)NC(=O)[C@H](Cc1ccc(O)cc1)NC(=O)[C@H](CO)NC(=O)[C@H](CCCNC(=N)N)NC(=O)[C@H](Cc1c[nH]cn1)NC(=O)[C@@H](N)Cc1c[nH]c2ccccc12)C(=O)N[C@@H](Cc1c[nH]c2ccccc12)C(=O)N[C@@H](CC(N)=O)C(=O)O |
| CYP3A7 | enzyme activity | inhibitor | mass spectrometry | 5 min | IC50 | 16.1 µM | COc1ccc2c(O[C@@H]3C[C@H]4C(=O)N[C@]5(C(=O)NS(=O)(=O)C6CC6)C[C@H]5/C=C\CCCCN(C)C(=O)[C@@H]4C3)cc(-c3nc(C(C)C)cs3)nc2c1C |
| Retinoic acid receptor RXR-alpha (RXRA, Homo sapiens, UniProt P19793) | binding |  | SPR |  | Kd | 0.78 µM | O=C(C=Cc1ccccc1)Nc1cc(-c2ccnc(N3CCC(O)CC3)c2)ccn1 |
| Pancreatic alpha-amylase | enzyme activity | inhibitor | absorbance |  | IC50 | 63.5 µM | CCN(CC)c1ccc(/C=N/c2ccc(Cl)cc2)c(O)c1 |
| Carbonic anhydrase 9 (CA9, Homo sapiens, UniProt Q16790) | enzyme activity | inhibitor | stopped-flow |  | Ki | 4.1 µM | O=C1CCc2ccccc2O1 |
| Pancreatic alpha-amylase | enzyme activity | inhibitor | absorbance |  | IC50 | 190 µM | CCN(CC)c1ccc(/C=N/c2ccc(F)c(Cl)c2)c(O)c1 |
| ALB | binding |  | SPR |  | Kd | 3.99 µM | CC(C)C[C@H](NC(=O)[C@H](CC(N)=O)NC(=O)[C@H](Cc1c[nH]c2ccccc12)NC(=O)[C@@H](NC(=O)[C@H](Cc1ccc(O)cc1)NC(=O)[C@H](Cc1ccc(O)cc1)NC(=O)[C@H](CO)NC(=O)[C@H](CCCNC(=N)N)NC(=O)[C@H](Cc1c[nH]cn1)NC(=O)[C@@H](N)Cc1c[nH]c2ccccc12)[C@@H](C)O)C(=O)O |
| Pancreatic alpha-amylase | enzyme activity | inhibitor | absorbance |  | IC50 | 255 µM | CCN(CC)c1ccc(/C=N/c2ccccc2F)c(O)c1 |
| Pancreatic alpha-amylase | enzyme activity | inhibitor |  |  | IC50 | 6.1 µM | Oc1ccc([C@@H]2c3c(O)cc(O)cc3[C@@H]3c4c(cc(O)c5c4[C@@H]2[C@H](c2ccc(O)cc2)[C@H]5c2cc(O)cc4c2[C@@H](c2cc(O)cc(O)c2)[C@H](c2ccc(O)cc2)O4)O[C@H]3c2ccc(O)cc2)cc1 |
| PDE4C | enzyme activity | inhibitor | TR-FRET |  | IC50 | 4.4 µM | CN(C)C(=O)c1cc2cnc(Nc3ccc(N4CCNCC4)cn3)nc2n1C1CCCC1 |
